Measured values reported in ChEMBL document CHEMBL4118256, “Second Generation of Mannich Base-Type Derivatives with in Vivo Activity against Trypanosoma cruzi” (J Med Chem, 2018).
Activity calls are given as the source filed them. The rule behind the calls is not given here.

What was measured:
Trypanosoma cruzi [1] = experiment: (§1) Antitrypanosomal activity against Trypanosoma cruzi MHOM/Pe/2011/Arequipa DTU 5 trypamastigotes infected in Balb/c mouse assessed as reduction in parasitaemia reactivation in brain tissue at 100 mg/kg, po pretreated once daily for 5 consecutive days starting from day 75 post infection followed by cyclophosphamide-induced immunosuppression on day 100 post infection every 4 days for a maximum of 3 doses measured on day 127 post infection by PCR method; assay type: functional; set-up: scale not given: the % may be the effect or the level left
Summary of the method: (§2)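 Necropsy on day 127 pi after oral treatment and cyclophosphamide immunosuppression. Tissue DNA was amplified by PCR targeting the ~300 bp T. cruzi SOD gene, 200 nM each primer, 30 cycles with 55.5 °C annealing. Products run on 2 % agarose; positive organs counted out of six mice.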

Trypanosoma cruzi [2] = experiment: as §1, with “lung” for “brain”; assay type: functional; set-up: scale not given: the % may be the effect or the level left; summary of the method: as §2
Trypanosoma cruzi [3] = experiment: as §1, with “spleen” for “brain”; assay type: functional; set-up: scale not given: the % may be the effect or the level left
Mus musculus [4] = experiment: (§3) Cardiotoxicity in Balb/c mouse infected with Trypanosoma cruzi MHOM/Pe/2011/Arequipa DTU 5 trypamastigotes assessed as decrease in ratio of creatine kinase in muscle to brain at […], po once daily for 5 consecutive days starting from day 10 post infection measured on day 16 post infection by biochemical analysis relative to control; assay type: toxicity, organism-based; set-up: scale not given: the % may be the effect or the level left; conditions: in vivo
Summary of the method: (§4)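 Serum clinical chemistry in Arequipa-infected female BALB/c mice. Oral 20 mg·kg-1 per day for 5 days, started day 10 or day 75 pi. Samples taken at day 16 pi or day 81 pi, and on necropsy day. Markers: CK-MB and LDH (U/L), AST, ALT and alkaline phosphatase (U/L), total bilirubin. Results scored relative to infected untreated controls; uninfected reference n = 15.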

Mus musculus [5] = experiment: (§5) Cardiotoxicity in Balb/c mouse infected with Trypanosoma cruzi MHOM/Pe/2011/Arequipa DTU 5 trypamastigotes assessed as decrease in ratio of creatine kinase in muscle to brain at 100 mg/kg, po once daily for 5 consecutive days starting from day 75 post infection measured on day 127 post infection by biochemical analysis relative to control; assay type: toxicity, organism-based; set-up: scale not given: the % may be the effect or the level left; conditions: in vivo
Trypanosoma cruzi [6] = experiment: Antitrypanosomal activity against Trypanosoma cruzi MHOM/Pe/2011/Arequipa DTU 5 trypamastigotes infected in Balb/c mouse assessed as parasitaemia reactivation at 100 mg/kg, po pretreated once daily for 5 consecutive days starting from day 10 post infection followed by cyclophosphamide-induced immunosuppression on day 100 post infection every 4 days for a maximum of 3 doses measured up to 1 week post immunosuppression by Neubauer chamber method; assay type: functional
Trypanosoma cruzi [7] = experiment: as §1, with “in esophagus” for “in brain”, “at 20” for “at 100”, “day 10” for “day 75”; assay type: functional; set-up: scale not given: the % may be the effect or the level left; summary of the method: as §2
Trypanosoma cruzi [8] = experiment: Antitrypanosomal activity against Trypanosoma cruzi MHOM/Pe/2011/Arequipa DTU 5 trypamastigotes infected in Balb/c mouse assessed as reduction in splenomegaly at 20 mg/kg, po once daily for 5 consecutive days starting from day 10 post infection measured on day 127 post infection relative to control; assay type: functional, organism-based
Mus musculus [9] = experiment: as §5, with “Nephrotoxicity” for “Cardiotoxicity”, “urea level” for “ratio of creatine kinase”, “serum” for “muscle to brain”, “20” for “100”; assay type: toxicity, organism-based; set-up: scale not given: the % may be the effect or the level left; conditions: in vivo
Mus musculus [10] = experiment: (§6) Nephrotoxicity in Balb/c mouse infected with Trypanosoma cruzi MHOM/Pe/2011/Arequipa DTU 5 trypamastigotes assessed as change in uric acid level in serum at 20 mg/kg, po once daily for 5 consecutive days starting from day 10 post infection measured on day 127 post infection by biochemical analysis relative to control; assay type: toxicity, organism-based; conditions: in vivo
Mus musculus [11] = experiment: as §6, with “decrease” for “change”, “75” for “10”; assay type: toxicity, organism-based; set-up: scale not given: the % may be the effect or the level left; conditions: in vivo
Mus musculus [12] = experiment: as §5, with “change” for “decrease”, “20” for “100”, “10” for “75”; assay type: toxicity, organism-based; conditions: in vivo; summary of the method: as §4
Mus musculus [13] = experiment: as §6, with “Hepatotoxicity” for “Nephrotoxicity”, “increase” for “change”, “ratio of serum AST to GOT” for “uric acid”, “level” for “level in serum”; assay type: toxicity, organism-based; conditions: in vivo
Mus musculus [14] = experiment: as §6, with “Hepatotoxicity” for “Nephrotoxicity”, “increase” for “change”, “ratio of serum AST to GOT” for “uric acid”, “level” for “level in serum”, “75” for “10”, “81” for “127”; assay type: toxicity, organism-based; conditions: in vivo
Mus musculus [15] = experiment: as §6, with “Hepatotoxicity” for “Nephrotoxicity”, “ratio of serum ALT to GPT” for “uric acid”, “level” for “level in serum”; assay type: toxicity, organism-based; conditions: in vivo; summary of the method: as §4
Mus musculus [16] = experiment: as §6, with “Hepatotoxicity” for “Nephrotoxicity”, “increase” for “change”, “ratio of serum ALT to GPT” for “uric acid”, “level” for “level in serum”, “75” for “10”, “81” for “127”; assay type: toxicity, organism-based; conditions: in vivo
Mus musculus [17] = experiment: as §6, with “Hepatotoxicity” for “Nephrotoxicity”, “increase” for “change”, “alkaline phosphatase” for “uric acid”, “level” for “level in serum”, “75” for “10”, “81” for “127”; assay type: toxicity, organism-based; conditions: in vivo
Mus musculus [18] = experiment: as §6, with “Hepatotoxicity” for “Nephrotoxicity”, “increase” for “change”, “alkaline phosphatase” for “uric acid”, “level” for “level in serum”, “75” for “10”; assay type: toxicity, organism-based; conditions: in vivo
Mus musculus [19] = experiment: as §6, with “as increase” for “as change”, “in urea” for “in uric acid”, “at […]” for “at 20”; assay type: toxicity, organism-based; conditions: in vivo
Mus musculus [20] = experiment: as §6, with “as increase” for “as change”, “in urea” for “in uric acid”, “at […]” for “at 20”, “day 75” for “day 10”; assay type: toxicity, organism-based; conditions: in vivo
Mus musculus [21] = experiment: as §6, with “as increase” for “as change”, “at […]” for “at 20”, “day 16” for “day 127”; assay type: toxicity, organism-based; conditions: in vivo
Mus musculus [22] = experiment: as §6, with “as increase” for “as change”, “at […]” for “at 20”, “day 75” for “day 10”, “day 81” for “day 127”; assay type: toxicity, organism-based; conditions: in vivo
Mus musculus [23] = experiment: as §6, with “Hepatotoxicity in” for “Nephrotoxicity in”, “in ratio of serum […] to GPT” for “in uric acid”, “level” for “level in serum”, “at 100” for “at 20”; assay type: toxicity, organism-based; conditions: in vivo
Mus musculus [24] = experiment: as §3, with “Hepatotoxicity” for “Cardiotoxicity”, “alkaline phosphatase level” for “ratio of creatine kinase in muscle to brain”, “75” for “10”, “81” for “16”; assay type: toxicity, organism-based; set-up: scale not given: the % may be the effect or the level left; conditions: in vivo; summary of the method: as §4
Mus musculus [25] = experiment: as §6, with “Cardiotoxicity” for “Nephrotoxicity”, “serum LDH” for “uric acid”, “level” for “level in serum”, “[…],” for “20 mg/kg,”, “75” for “10”, “81” for “127”; assay type: toxicity, organism-based; conditions: in vivo; summary of the method: as §4
Mus musculus [26] = experiment: (§7) Hepatotoxicity in Balb/c mouse infected with Trypanosoma cruzi MHOM/Pe/2011/Arequipa DTU 5 trypamastigotes assessed as increase in ratio of serum ALT to GPT level at […], po once daily for 5 consecutive days starting from day 10 post infection measured on day 16 post infection by biochemical analysis relative to control; assay type: toxicity, organism-based; conditions: in vivo
Mus musculus [27] = experiment: as §7, with “day 75” for “day 10”, “day 127” for “day 16”; assay type: toxicity, organism-based; conditions: in vivo
Mus musculus [28] = experiment: as §6, with “Hepatotoxicity” for “Nephrotoxicity”, “total bilirubin” for “uric acid”, “level” for “level in serum”, “[…],” for “20 mg/kg,”, “75” for “10”, “81” for “127”; assay type: toxicity, organism-based; conditions: in vivo; summary of the method: as §4

COc1ccc(C(=O)CCN2CCN(c3ccc(Cl)cc3)CC2)cc1
Activity (Trypanosoma cruzi [1]): 78%
Activity (Trypanosoma cruzi [2]): 78%
Activity (Trypanosoma cruzi [3]): 78%
Activity (Mus musculus [4]): <= 20%
Activity (Mus musculus [5]): <= 10%
Activity (Trypanosoma cruzi [6]): 12%

O=C(Cn1ccnc1[N+](=O)[O-])NCc1ccccc1 [BENZNIDAZOLE]
Activity (Trypanosoma cruzi [7]): 33%
Activity (Trypanosoma cruzi [8]): Active
Activity (Mus musculus [9]): <= 30%
Activity (Mus musculus [10]): < 10%
Activity (Mus musculus [11]): <= 20%
Activity (Mus musculus [12]): < 10%
Activity (Mus musculus [13]): > 40%
Activity (Mus musculus [14]): <= 20%
Activity (Mus musculus [15]): < 10%
Activity (Mus musculus [16]): <= 20%
Activity (Mus musculus [17]): > 40%
Activity (Mus musculus [18]): <= 20%

COc1ccc(C(=O)CCN2CCN(c3ccc(F)cc3)CC2)cc1
Activity (Mus musculus [19]): <= 10%
Activity (Mus musculus [20]): <= 10%
Activity (Mus musculus [21]): <= 20%
Activity (Mus musculus [22]): <= 10%
Activity (Mus musculus [23]): < 10%
Activity (Mus musculus [24]): <= 10%

COc1ccc(C(=O)CCN2CCN(c3ccc([N+](=O)[O-])cc3)CC2)cc1
Activity (Mus musculus [25]): < 10%
Activity (Mus musculus [26]): > 40%
Activity (Mus musculus [27]): <= 10%
Activity (Mus musculus [28]): < 10%
